Results: the EternaBench riboswitch data

Test system: MS2 coat protein
Assay: apparent Kd, MS2 coat protein; higher = weaker binding; RNA-MaP array; FMN 200 µM where present
Method in brief: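 The apparent Kd is reported as the median of filtered per-cluster binding-curve fits. To get these curves, designs transcribed by stalled E. coli RNA polymerase on Illumina sequencing-chip clusters were titrated with SNAP-549-labelled MS2 coat protein from 0.7 or 1.5 nM, doubling to 3 µM. Titrations were run without and then with constant ligand in 100 mM Tris-HCl pH 7.5, 80 mM KCl, 4 mM MgCl2, BSA, DTT, yeast tRNA and Tween-20, and green signal was normalised to red-channel RNA signal and control-cluster median Fmax.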

[1] = designed as: OFF switch for flavin mononucleotide, no ligand
[2] = ligand present: flavin mononucleotide, designed as: OFF switch for flavin mononucleotide
[3] = designed as: ON switch for flavin mononucleotide, no ligand
[4] = ligand present: flavin mononucleotide, designed as: ON switch for flavin mononucleotide

Row | Sequence | apparent Kd [1] | apparent Kd [2] | apparent Kd [3] | apparent Kd [4]
1 | AGAUGACGAUGUCAUCUUCGUCGGACAUGAGGAUCACCCAUGUAGGAUAUGCUACUCAAAGAGUAGCAGAAGGACAUGUGUCUU | 24.6 nM | 92.1 nM |  | 
2 | CUUUUGUGAGGAUAUCAGUAGUAAAAAAAUAAAUUUACUACUGAGAAGGCACAUGAGGAUCACCCAUGUUCCUC | 42.2 nM | 296 nM |  | 
3 | GGAUGCCGCUCAGGAUAUGUGGGUUGUCUAGUAUCUAGAUUCCACAUGAGGAUCACCCAUGUAACACAGAAGGGAGAUGGUGAU |  |  | 526 nM | 23.2 nM
4 | CCGGGAAUAUUAAAUACCUCAACAUGAGGAUCACCCAUGUUGCAGGAUAUCAAUGAGUUGGAAAAUGAGAAGGGCAGCGGGAGA | 5.81 nM | 7.34 nM |  | 
5 | UGUUGUUGAUAGGAUAUACAGGUAGGAGUAGGAGUAGAAGGAUCUACAUGAGGAUCACCCAUGUAGGAGUGAGA | 16.1 nM | 17.7 nM |  | 
6 | AAAACUGCUCAGGAUAUUUGUGUGUCAGGGCAUAAAGAAGGGAGCACAUGAGGAUCACCCAUGUGUUGGGUUCC | 98.5 nM | 149 nM |  | 
7 | UUUGCAUUCCGAGGAUAUUCAUAUAAUAAAUAAACAUGAGGAUCACCCAUGUGGCGAAAGCCUAGGGAGAAGGCGGUAUGCUUU |  |  | 155 nM | 26.8 nM
8 | GGACGUCACAUCUACAUGAGGAUCACCCAUGUCAAAAGACAUGAGGAUAUGCAUCCUAAUUGGAUGCAGAAGGCAUGGACGUCC |  |  | 1200 nM | 70.2 nM
9 | CAAUUUAUUGCAGGAUAUACAAUACAAUGAUUAGUAGAAGGGUAUAAUACAUGAGGAUCACCCAUGUCAUGUGUCAUAAUAACC | 36.7 nM | 27.6 nM |  | 
10 | AUAGAGAUAGCGAUAUGAUCGAGAGAUCAUGUCGCUAAGAUUAGAAGGACAUGAGGAUCACCCAUGUAGGAUAUGGGAGUAGAA |  |  | 127 nM | 49.8 nM
11 | UACAGACAUGAGGAUCACCCAUGUAAGGAUAUCGGUACCGAUGGCAUAAUCUGCUCGGCGAGAAGGUACAGUGU | 22.6 nM | 24.9 nM |  | 
12 | UCCUCGAUGUAGAAGGCCGCGUCCGGCUCACGCGGAGGAUAUACAUGAGGAUCACCCAUGUGUUUGUGGCUAAUAUGGUACGAA | 159 nM | 18.2 nM |  | 
13 | UUGUUAUAUGUAGGAUAUGCGUAUUAUUAUUAUGCAGAAGGACAUGAGGAUCACCCAUGUAUAUUAUUAUUAUAUAUUAUAUAU | 27.9 nM | 43.7 nM |  | 
14 | AUUUCCAGAGGAUAUGCGAGGGUGUACCUCUAACAGCGCAAACAUGAGGAUCACCCAUGUAGAAGGCUGAUCAU | 56.5 nM | 54.8 nM |  | 
15 | CGUCGGAGCAGAGGAUAUUACAUGAGGAUCACCCAUGUAUGAACCAAUAGCUGGAAACAGCAAUGUAAGAAGGCUGCUCCGACA | 12.8 nM | 198 nM |  | 
16 | GUCAGCUCGUGAGGAUAUACAACAGUGCUUCGGCAGUGUAUUAAGAUCACAUGAGGAUCACCCAUGUAGAAGGCACGAGCUGAU | 13.1 nM | 207 nM |  | 
17 | CAGACCGGCAUAGGAUAUGUCGACAUGAGGAUCACCCAUGUAAGCCUUGUCUGGUCCGGUGUGUGACAGAAGGAUGUCGGCCAU | 37.7 nM | 26.4 nM |  | 
18 | AAAAAGUCAGGAUAUGUCAAAGGUCACGAAAGUGACAAAGGACAGAAGGGACAUGAGGAUCACCCAUGUAAAAA | 30.2 nM | 46.1 nM |  | 
19 | GAAACGCUUGACAUGAGGAUCACCCAUGUUAGAUUGUUAUGUCAGGAUAUAGUCUAGAAACUAGACUAGAAGGGAUAUGUUUCU |  |  | 438 nM | 107 nM
20 | CCUCCUGGUCAGGAUAUCGGACGUUUUAUUCGACGAGAAGGGACCACAUGAGGAUCACCCAUGUGAUGAAGAAC | 42.4 nM | 182 nM |  | 
21 | GUAGCAUACAGAGGAUAUUCAAACGACAAAAGUCGACAUGAGGAUCACCCAUGUGGCGAAAGCCGGGAGAAGGCUGAAUGCUAC |  |  | 15 nM | 12 nM
22 | UUAUAAAGUGUGAGGAUAUGCUGGUCCAUAGAUCAGCAGAAGGCACAUGAGGAUCACCCAUGUAAUAUAUUUUU | 28.8 nM | 133 nM |  | 
23 | AAGUGUCCUAAGGAUAUCGAAGCUAUCGGCUGCCGAGAAGGUAGGACAUGAGGAUCACCCAUGUACCGUGAGCC | 68.1 nM | 29.8 nM |  | 
24 | UUUGCAUUCCGAGGAUAUUCAUUUAAUGACUUCACAUGAGGAUCACCCAUGUGGCGAUAGCGCCGGGAGAAGGCGGUUUGCUUU |  |  | 23.1 nM | 25.7 nM

Row | Sequence | apparent Kd [1] | apparent Kd [2] | apparent Kd [3] | apparent Kd [4]
25 | GGAAAUCAUGUAGGAUAUGCAUGGCGAAGCUACGCAGAAGGACAUGAGGAUCACCCAUGUUCUAGCGUCUGAGUUCAGAUGCAA | 20.4 nM | 56.3 nM |  | 
26 | GUCGGAAACGACAAAAGUAGCAUAGGAGAAGGCAUGUCAUAAGACAUGAGGAUCACCCAUGUGCAUGAGGAUAUCCUAUGCUAC |  |  | 5.53 nM | 4.98 nM
27 | CUUGUGUGAGGAUAUGACAAUGGUAUCUUCGGAUACCAUUGUCAGAAGGUACAUGAGGAUCACCCAUGUAGAUC | 91 nM | 140 nM |  | 
28 | CAGUACUGAGGAUAUACAUGAGGAUCACCCAUGUGUUCCUGCUAGGAAACUAGCAAAAGUAGAAGGCAGUACUG | 25.2 nM | 532 nM |  | 
29 | AGCACGAAAGUGCAACGAUGUACGAGAAGGACAUGAGGAUCACCCAUGUAUGCAGUAACUGCUAUGUAGGAUAUCGUACAUCGA | 7.57 nM | 9.94 nM |  | 
30 | AUCAUGUCAGGAUAUGUGAUAUGGAUCUUCGGAUCAAGUUCACAGAAGGGACAUGAGGAUCACCCAUGUCGAAC | 50.6 nM | 91.7 nM |  | 
31 | CGACGUUGGGAGAAGGAGUAAAAUACAUGAGGAUCACCCAUGUCAGGUGCUAGGAUAUCCUCGCGUGGCAGGGUCGGCCCGUGU |  |  | 97.2 nM | 32.7 nM
32 | AAAUAAACUAGCAUAAUAACCUCACAUGAGGAUCACCCAUGUAAGGAUAUCUGUCCUAAAAGGACAGAGAAGGUACGUGCUAGG | 4.72 nM | 4.88 nM |  | 
33 | GGAUCGCGUGUGAGGAUAUGCUCGACCUUGGUCGAGCAGAAGGCACAUGAGGAUCACCCAUGUGACCUCGGUCC | 87.5 nM | 451 nM |  | 
34 | GGUGCGUAUGUGAGGAUAUGCUGGUCCUUGGAUCAGCAGAAGGCACAUGAGGAUCACCCAUGUGGUGUCGUGCC | 114 nM | 20.8 nM |  | 
35 | AGCUGUGGCCGAGGAUAUCUAUUAAUCCAAACCGAAAUAUAAUCGGACAUGAGGAUCACCCAUGUAGAGAAGGCGGUCUCAGCA | 72 nM | 77.2 nM |  | 
36 | UCAAGAAGGCAGAAGGGUCCUCACAUGAGGAUCACCCAUGUAGAUAUGGAUAGGAUAUGUCUAGAGAAGUGUUGCUCUAAGGGU |  |  | 1050 nM | 159 nM
37 | UAUUAAUACGAAGGAUAUGGUUACAUGAGGAUCACCCAUGUAUGUAUAUUGAUCUAGAUAUUUAACCAGAAGGUCGGGAGUAAA | 39 nM | 38.2 nM |  | 
38 | AUCAAUCACAUAGGAUAUAGAAUAUUAUAUUUUUACAUGAGGAUCACCCAUGUUUUAUUGGGAUUCUAGAAGGAUGAGUUAUUA |  |  | 130 nM | 118 nM
39 | UGGUACAACGGAGGAUAUCAUGUAGAUACAUGAGGAUCACCCAUGUCGAUGGAGACAUCGGAGAUUGAGAAGGCCGUUGUACCU |  |  | 692 nM | 30.1 nM
40 | GCCAAGGUACAGAAGGGACUACAUGAGGAUCACCCAUGUGUUUCUGCACGUAAAUGAUACAGUGGUCAGGAUAUGUGCUCCAAA | 9.49 nM | 25.8 nM |  | 
41 | GUAUUUUUACAGAAGGUGUAUUACAUGAGGAUCACCCAUGUUUUAUGGAAUAAAGAUUUUAUUUACAAGGAUAUGUACUAUUUU |  |  | 31.7 nM | 20.6 nM
42 | UUUUUGUCAGGAUAUGAUUAGAUCUACUUUUGUAGAUCUAAUCAGAAGGGACAUGAGGAUCACCCAUGUAGUUU | 37.2 nM | 152 nM |  | 
43 | GUAUCUUACCGAGGAUAUUUACGAUUAGUGUAGACAUGAGGAUCACCCAUGUGGCGUUAGUCACGGGAGAAGGCGGUUUGAUAC |  |  | 92.2 nM | 20.5 nM
44 | UGGUUGUGUGUCAGGAUAUGGUCUGGUGUUUCGGGCUAGAAGGGACAUGAGGAUCACCCAUGUGGCUGGCGGGU | 262 nM | 439 nM |  | 
45 | UAGAAAGAUUAAUAUGAUUACAUGAGGAUCACCCAUGUAUAAUAGGAUAUCGACGUCAAUGACGUCGAGAAGGAUUAUACAUAA | 53.6 nM | 71.2 nM |  | 
46 | UGCUGGGAAUCAGGAUAUACGUGGUAUCCUGAGCACAUGAGGAUCACCCAUGUAGAAGGGAUUCCGCGGUGAGAUUCCGAAACA | 4.97 nM | 5.45 nM |  | 
47 | GGUACGCAUGUAGGAUAUCGAGCUCAAAGAGCUCGAGAAGGACAUGAGGAUCACCCAUGUCCUCACAGACAGUGAGGGCGUACC | 18 nM | 26.5 nM |  | 
48 | GGACGUCACAUUUACAUGAGGAUCACCCAUGUCUCUUGACAUGAGGAUAUGGAUCCUAAUUGGAUCCAGAAGGCAUGGACGUCC |  |  | 1130 nM | 153 nM
